Assay results from ChEMBL document CHEMBL4396889, “From Inhibition to Degradation: Targeting the Antiapoptotic Protein Myeloid Cell Leukemia 1 (MCL1)” (J Med Chem, 2019).
Active and inactive are the calls of the source. The rule behind the calls is not given here.

How the values were obtained:
Assay type in all cases: cell-based
[1] = biological target: T1, Protein cereblon/Induced myeloid leukemia cell differentiation protein Mcl-1 (Homo sapiens) (UniProt Q07820+Q96SW2); assay: Protac activity at Cereblon/MCL1 in human OPM2 cells at 500 nM after 3 hrs in presence of proteasome inhibitor bortezomib by immunoblot analysis
Procedure, shortened: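 OPM2 cells were treated for 3 h with DMSO, degrader and/or the proteasome inhibitor bortezomib, then immunoblotted for MCL1.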

[2] = biological target: Induced myeloid leukemia cell differentiation protein Mcl-1 (Homo sapiens, UniProt Q07820); assay: Induction of MCL1 short isoform degradation in CRBN-/- human OPM2 cells assessed as protein abundance at 100 nM after 48 hrs by immunoblot analysis relative to control
Procedure, shortened: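 OPM2 multiple myeloma cells, wild type or CRBN-knockout, were treated for 48 h with degrader or DMSO vehicle. MCL1 long and short isoforms were detected by immunoblot and levels compared with DMSO controls.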

[3] = biological target: T1, Protein cereblon/Induced myeloid leukemia cell differentiation protein Mcl-1 (Homo sapiens); assay: Protac activity at Cereblon/MCL1 short isoform in human OPM2 cells assessed as MCL1 short isoform level at 300 nM pre-incubated for 72 hrs followed by cycloheximide addition and measured after 60 mins by immunoblot analysis (reference value: 49%)
Procedure, shortened: (§1)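 OPM2 or MM1.S cells were treated for 72 h with compound or DMSO. Cycloheximide was added for the final 30, 60 or 120 min. MCL1 was read by immunoblot and compared with DMSO-treated cells as a normal-turnover reference.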

[4] = biological target: T1, Protein cereblon/Induced myeloid leukemia cell differentiation protein Mcl-1 (Homo sapiens); assay: Protac activity at Cereblon/MCL1 short isoform in human OPM2 cells assessed as MCL1 short isoform level at 300 nM pre-incubated for 72 hrs followed by cycloheximide addition and measured after 120 mins by immunoblot analysis (reference value: 14%); procedure, shortened: as §1

T1 sequence (Q07820 whole entry, looked up): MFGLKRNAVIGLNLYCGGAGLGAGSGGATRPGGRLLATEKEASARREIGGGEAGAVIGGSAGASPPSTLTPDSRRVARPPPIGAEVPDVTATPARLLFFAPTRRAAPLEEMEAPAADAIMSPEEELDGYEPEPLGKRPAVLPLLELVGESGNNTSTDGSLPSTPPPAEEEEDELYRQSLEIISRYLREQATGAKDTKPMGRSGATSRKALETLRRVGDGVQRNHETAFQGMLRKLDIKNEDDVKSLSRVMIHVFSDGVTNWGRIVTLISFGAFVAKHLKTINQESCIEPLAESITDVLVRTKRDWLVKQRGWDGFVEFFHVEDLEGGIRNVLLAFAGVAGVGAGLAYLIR
T1 sequence (Q96SW2 whole entry, looked up): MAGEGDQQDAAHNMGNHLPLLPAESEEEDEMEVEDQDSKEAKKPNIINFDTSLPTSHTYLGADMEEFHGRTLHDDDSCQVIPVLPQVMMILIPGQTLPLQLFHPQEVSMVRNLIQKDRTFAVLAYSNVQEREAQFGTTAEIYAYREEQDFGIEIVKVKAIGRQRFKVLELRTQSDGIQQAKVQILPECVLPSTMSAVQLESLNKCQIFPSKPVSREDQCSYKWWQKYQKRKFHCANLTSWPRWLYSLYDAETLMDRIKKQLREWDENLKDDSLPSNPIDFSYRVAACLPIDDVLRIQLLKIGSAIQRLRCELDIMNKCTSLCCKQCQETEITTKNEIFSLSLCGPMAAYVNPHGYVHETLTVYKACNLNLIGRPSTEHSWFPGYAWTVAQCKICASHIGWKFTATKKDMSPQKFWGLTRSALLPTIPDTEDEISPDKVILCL
Chain of Induced myeloid leukemia cell differentiation protein Mcl-1 (Q07820 whole entry, canonical isoform): as the sequence (Q07820 whole entry, looked up) above

`Cc1nn(C)c(COc2ccc(N3CCN(S(=O)(=O)N(C)C)CC3)cc2)c1-c1cccc2c(CCCOc3cccc4ccccc34)c(C(=O)O)n(CCN3CCN(C(=O)COc4cccc5c4C(=O)N(C4CCC(=O)NC4=O)C5=O)CC3)c12` (centres undefined) was tested, and the Activity [1] was “inactive”, the Activity [2] was 100% and the Activity [3] was 8%. It also gave an Activity [4] of 2%.
